Active and inactive are the calls of the source. The rule behind the calls is not given here.
Experiments:
[1] = target: Mitogen-activated protein kinase 14 (Homo sapiens) (UniProt Q16539); experiment: Inhibition of p38a MAPK assessed as residual activity at 10 uM
[2] = target: Atypical kinase COQ8B, mitochondrial (Homo sapiens) (UniProt Q96D53); experiment: Inhibition of ADCK4 assessed as residual activity at 10 uM relative to control
[3] = system: Leucine-rich repeat serine/threonine-protein kinase 2 (Homo sapiens), Q5S007 [A2016T]; conditions: HEK293, 1 to 3 uM
[4] = target: Insulin receptor-related protein (Homo sapiens) (UniProt P14616); experiment: Inhibition of IRR assessed as residual activity at 1 uM
Sequence of Insulin receptor-related protein (Homo sapiens) (P14616 27-742 limits assumed): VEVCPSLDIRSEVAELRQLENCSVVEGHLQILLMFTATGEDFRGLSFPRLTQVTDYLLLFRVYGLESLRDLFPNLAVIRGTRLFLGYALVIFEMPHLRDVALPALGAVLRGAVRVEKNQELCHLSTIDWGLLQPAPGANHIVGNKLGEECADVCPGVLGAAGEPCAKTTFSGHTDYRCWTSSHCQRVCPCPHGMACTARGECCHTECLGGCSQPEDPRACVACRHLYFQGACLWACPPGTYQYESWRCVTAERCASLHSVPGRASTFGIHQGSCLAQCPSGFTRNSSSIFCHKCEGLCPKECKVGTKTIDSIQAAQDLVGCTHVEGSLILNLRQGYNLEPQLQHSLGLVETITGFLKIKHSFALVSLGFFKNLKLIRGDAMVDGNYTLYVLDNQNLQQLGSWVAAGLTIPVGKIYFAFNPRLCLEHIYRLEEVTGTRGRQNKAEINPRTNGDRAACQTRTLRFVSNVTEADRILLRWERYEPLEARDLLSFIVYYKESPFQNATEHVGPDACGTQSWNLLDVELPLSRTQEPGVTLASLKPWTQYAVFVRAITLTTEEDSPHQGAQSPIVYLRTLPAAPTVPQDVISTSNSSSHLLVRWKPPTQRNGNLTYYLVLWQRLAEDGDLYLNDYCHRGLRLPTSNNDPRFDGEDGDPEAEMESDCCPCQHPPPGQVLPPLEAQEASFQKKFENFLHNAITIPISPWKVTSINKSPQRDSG
Sequence of Insulin receptor-related protein (Homo sapiens) (P14616 747-1297 limits assumed): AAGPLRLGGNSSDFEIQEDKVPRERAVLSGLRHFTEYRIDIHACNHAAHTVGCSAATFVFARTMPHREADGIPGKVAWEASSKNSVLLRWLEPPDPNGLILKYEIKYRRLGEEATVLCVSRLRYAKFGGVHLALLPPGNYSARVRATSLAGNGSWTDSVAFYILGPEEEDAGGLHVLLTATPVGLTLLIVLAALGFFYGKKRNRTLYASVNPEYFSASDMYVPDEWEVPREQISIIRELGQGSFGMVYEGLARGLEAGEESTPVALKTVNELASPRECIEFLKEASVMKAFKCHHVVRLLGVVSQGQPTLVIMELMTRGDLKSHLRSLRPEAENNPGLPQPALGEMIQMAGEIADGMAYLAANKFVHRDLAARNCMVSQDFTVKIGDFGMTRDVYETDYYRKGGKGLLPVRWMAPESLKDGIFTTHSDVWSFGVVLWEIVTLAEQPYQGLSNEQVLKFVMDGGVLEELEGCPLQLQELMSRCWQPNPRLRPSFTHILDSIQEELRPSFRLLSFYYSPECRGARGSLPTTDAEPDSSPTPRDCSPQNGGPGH
How it was run: (§1)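 Radioactivity-based enzymatic activity assay of the named kinase, run as part of a 131-kinase specificity panel at the National Centre for Protein Kinase Profiling (Dundee). Residual activity was read at the stated single inhibitor concentration.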

[5] = target: Serine/threonine-protein kinase NLK (Homo sapiens) (UniProt Q9UBE8); experiment: Inhibition of NLK assessed as residual activity at 10 uM relative to control
[6] = target: Serine/threonine-protein kinase tousled-like 1 (Homo sapiens) (UniProt Q9UKI8); experiment: Inhibition of TLK1 assessed as residual activity at 10 uM relative to control
Sequence of Serine/threonine-protein kinase tousled-like 1 (Homo sapiens) (Q9UKI8 whole entry): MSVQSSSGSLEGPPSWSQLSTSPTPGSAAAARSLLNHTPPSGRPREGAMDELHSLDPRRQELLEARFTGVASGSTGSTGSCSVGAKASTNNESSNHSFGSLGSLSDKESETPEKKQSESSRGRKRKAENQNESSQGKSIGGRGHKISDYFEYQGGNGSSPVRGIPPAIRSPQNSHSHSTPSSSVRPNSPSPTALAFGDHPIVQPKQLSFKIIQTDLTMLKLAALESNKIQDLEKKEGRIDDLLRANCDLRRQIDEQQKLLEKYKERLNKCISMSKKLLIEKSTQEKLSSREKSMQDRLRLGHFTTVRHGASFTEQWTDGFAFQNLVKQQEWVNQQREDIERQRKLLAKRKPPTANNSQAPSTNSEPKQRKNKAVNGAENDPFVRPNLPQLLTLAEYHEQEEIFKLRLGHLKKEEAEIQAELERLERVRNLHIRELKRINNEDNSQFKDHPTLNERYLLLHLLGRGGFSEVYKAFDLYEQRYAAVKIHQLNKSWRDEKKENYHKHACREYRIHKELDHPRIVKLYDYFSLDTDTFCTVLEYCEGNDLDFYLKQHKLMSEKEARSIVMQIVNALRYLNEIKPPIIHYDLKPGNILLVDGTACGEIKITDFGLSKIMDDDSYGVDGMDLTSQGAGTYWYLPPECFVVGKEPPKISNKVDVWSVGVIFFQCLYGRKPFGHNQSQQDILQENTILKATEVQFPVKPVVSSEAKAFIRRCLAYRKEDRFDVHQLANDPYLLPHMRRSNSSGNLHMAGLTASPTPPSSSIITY

[7] = target: Serine/threonine-protein kinase SIK2 (Homo sapiens) (UniProt Q9H0K1); experiment: Inhibition of SIK2 assessed as residual activity at 10 uM
[8] = target: Receptor-interacting serine/threonine-protein kinase 2 (Homo sapiens) (UniProt O43353); experiment: Inhibition of RIPK2 assessed as residual activity at 1 uM
Sequence of Receptor-interacting serine/threonine-protein kinase 2 (Homo sapiens) (O43353 whole entry): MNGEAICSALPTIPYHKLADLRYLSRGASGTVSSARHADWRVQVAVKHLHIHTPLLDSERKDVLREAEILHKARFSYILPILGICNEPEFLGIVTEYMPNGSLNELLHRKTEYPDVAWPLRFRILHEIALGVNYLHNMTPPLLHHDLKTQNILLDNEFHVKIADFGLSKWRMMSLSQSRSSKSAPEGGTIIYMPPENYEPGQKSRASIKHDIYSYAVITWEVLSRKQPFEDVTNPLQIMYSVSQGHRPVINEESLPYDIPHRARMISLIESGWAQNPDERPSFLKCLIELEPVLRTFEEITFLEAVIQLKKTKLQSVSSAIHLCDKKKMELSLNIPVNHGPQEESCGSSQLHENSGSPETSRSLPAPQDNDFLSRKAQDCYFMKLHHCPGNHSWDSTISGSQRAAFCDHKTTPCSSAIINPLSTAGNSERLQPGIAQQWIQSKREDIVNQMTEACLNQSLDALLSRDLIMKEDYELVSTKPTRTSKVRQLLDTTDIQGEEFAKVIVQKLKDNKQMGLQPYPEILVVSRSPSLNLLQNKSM

[9] = target: T1, NUAK family SNF1-like kinase 1 (Homo sapiens) (UniProt O60285); experiment: Inhibition of NUAK1 assessed as residual activity at 1 uM
T1 sequence (whole entry): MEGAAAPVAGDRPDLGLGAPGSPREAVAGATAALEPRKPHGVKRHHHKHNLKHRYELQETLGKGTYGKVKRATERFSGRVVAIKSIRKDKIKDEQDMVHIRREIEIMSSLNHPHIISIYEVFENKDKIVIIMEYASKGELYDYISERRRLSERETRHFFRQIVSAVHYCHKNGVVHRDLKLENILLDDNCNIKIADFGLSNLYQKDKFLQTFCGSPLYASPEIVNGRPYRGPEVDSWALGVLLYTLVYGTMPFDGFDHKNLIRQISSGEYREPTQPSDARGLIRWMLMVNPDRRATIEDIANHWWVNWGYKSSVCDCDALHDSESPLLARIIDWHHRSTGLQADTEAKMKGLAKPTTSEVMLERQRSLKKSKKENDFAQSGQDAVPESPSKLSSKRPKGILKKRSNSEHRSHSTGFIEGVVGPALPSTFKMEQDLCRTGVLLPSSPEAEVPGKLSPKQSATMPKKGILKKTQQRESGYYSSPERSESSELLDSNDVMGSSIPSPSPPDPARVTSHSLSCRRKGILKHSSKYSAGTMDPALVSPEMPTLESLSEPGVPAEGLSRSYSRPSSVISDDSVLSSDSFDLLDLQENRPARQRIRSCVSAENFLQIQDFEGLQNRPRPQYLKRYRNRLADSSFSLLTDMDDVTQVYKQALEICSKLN

[10] = target: Casein kinase I isoform epsilon (Homo sapiens) (UniProt P49674); experiment: Inhibition of CSNK1E assessed as residual activity at 10 uM relative to control
Sequence of Casein kinase I isoform epsilon (Homo sapiens) (P49674 whole entry, looked up, canonical isoform): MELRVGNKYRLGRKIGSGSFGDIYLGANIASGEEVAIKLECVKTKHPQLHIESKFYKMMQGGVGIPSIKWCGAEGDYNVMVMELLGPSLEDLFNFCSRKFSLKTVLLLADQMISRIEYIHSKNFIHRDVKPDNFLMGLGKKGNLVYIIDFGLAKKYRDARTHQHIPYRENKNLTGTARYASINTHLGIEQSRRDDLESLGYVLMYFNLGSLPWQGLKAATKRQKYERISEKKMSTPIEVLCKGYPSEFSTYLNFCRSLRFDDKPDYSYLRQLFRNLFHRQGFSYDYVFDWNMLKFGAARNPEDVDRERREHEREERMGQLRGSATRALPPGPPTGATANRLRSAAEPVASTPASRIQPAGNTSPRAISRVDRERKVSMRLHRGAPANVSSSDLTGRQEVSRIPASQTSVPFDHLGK
How it was run: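 Competition kinase-binding assay (KINOMEscan) across a non-redundant panel of 329 kinases beyond the radiometric panel; residual binding expressed relative to control.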

[11] = target: Dual serine/threonine and tyrosine protein kinase (Homo sapiens) (UniProt Q6XUX3); experiment: Inhibition of RIPK5 assessed as residual activity at 10 uM relative to control
Brain = experiment: AUClast in Swiss albino mouse brain at 1 mg/kg, iv; assay type: ADME, organism-based; set-up: dose 1 mg/kg, route intravenous, time 0 - last; conditions: in vivo
How it was run: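 Male Swiss Albino mice, single dose given intravenously (1 mg/kg) or orally (10 mg/kg). Drug measured in plasma and brain, with AUClast taken for each. The brain/plasma ratio is based on AUClast, and oral bioavailability is derived from the IV and PO plasma data.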

[12] = target: Receptor-type tyrosine-protein kinase FLT3 (Homo sapiens) (UniProt P36888); experiment: Inhibition of FLT3 assessed as residual activity at 10 uM relative to control
[13] = target: Cyclin-dependent kinase 14 (Homo sapiens) (UniProt O94921); experiment: Inhibition of PFTK1 assessed as residual activity at 10 uM relative to control
Sequence of Cyclin-dependent kinase 14 (Homo sapiens) (O94921 whole entry): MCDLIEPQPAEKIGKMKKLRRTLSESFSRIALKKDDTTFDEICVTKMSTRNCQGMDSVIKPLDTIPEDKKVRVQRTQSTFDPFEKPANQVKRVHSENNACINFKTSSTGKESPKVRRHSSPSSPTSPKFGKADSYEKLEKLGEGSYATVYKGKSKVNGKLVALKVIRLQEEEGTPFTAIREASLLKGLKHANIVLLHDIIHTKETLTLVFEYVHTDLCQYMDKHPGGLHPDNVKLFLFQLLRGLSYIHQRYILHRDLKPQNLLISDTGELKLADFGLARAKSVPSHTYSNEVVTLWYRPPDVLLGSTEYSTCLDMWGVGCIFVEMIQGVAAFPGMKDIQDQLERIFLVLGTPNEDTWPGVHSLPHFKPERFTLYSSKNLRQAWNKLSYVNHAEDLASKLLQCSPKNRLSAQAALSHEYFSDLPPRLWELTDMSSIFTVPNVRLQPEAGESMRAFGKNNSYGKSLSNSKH

[14] = target: Mitogen-activated protein kinase 1 (Homo sapiens) (UniProt P28482); experiment: Inhibition of ERK2 assessed as residual activity at 1 uM; how it was run: as §1
Sequence of Mitogen-activated protein kinase 1 (Homo sapiens) (P28482 whole entry): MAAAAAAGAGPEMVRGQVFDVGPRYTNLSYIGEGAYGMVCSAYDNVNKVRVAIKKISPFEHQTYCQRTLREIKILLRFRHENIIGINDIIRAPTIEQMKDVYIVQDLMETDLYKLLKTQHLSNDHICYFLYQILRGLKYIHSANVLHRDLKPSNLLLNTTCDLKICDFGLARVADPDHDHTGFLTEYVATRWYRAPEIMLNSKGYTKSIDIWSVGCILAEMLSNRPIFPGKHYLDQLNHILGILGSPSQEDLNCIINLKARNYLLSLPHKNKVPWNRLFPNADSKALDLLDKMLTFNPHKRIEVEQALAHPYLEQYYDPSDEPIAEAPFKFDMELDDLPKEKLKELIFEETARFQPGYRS

[15] = target: High affinity nerve growth factor receptor (Homo sapiens) (UniProt P04629); experiment: Inhibition of TrkA assessed as residual activity at 1 uM
Sequence of High affinity nerve growth factor receptor (Homo sapiens) (P04629 33-796 limits assumed): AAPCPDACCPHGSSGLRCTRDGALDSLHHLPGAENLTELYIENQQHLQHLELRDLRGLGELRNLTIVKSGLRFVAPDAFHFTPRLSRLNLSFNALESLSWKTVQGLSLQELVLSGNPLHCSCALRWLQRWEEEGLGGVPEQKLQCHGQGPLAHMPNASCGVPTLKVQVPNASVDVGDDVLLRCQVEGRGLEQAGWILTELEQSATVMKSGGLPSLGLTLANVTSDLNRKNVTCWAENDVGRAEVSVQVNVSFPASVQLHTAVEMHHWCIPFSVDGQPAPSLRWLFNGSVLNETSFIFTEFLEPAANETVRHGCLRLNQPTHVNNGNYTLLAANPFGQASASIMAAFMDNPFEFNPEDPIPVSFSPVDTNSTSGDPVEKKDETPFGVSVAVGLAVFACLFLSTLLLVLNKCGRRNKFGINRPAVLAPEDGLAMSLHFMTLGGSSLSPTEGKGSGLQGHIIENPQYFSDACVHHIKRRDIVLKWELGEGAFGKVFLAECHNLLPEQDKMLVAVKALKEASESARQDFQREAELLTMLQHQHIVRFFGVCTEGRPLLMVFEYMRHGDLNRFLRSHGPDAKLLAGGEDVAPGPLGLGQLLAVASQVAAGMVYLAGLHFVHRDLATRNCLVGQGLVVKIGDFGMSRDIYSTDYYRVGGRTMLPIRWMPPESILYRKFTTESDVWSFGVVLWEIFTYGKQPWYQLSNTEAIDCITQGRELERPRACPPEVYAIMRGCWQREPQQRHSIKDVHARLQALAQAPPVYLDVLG

[16] = target: Serine/threonine-protein kinase 32B (Homo sapiens) (UniProt Q9NY57); experiment: Inhibition of YANK2 assessed as residual activity at 10 uM relative to control
Sequence of Serine/threonine-protein kinase 32B (Homo sapiens) (Q9NY57 whole entry): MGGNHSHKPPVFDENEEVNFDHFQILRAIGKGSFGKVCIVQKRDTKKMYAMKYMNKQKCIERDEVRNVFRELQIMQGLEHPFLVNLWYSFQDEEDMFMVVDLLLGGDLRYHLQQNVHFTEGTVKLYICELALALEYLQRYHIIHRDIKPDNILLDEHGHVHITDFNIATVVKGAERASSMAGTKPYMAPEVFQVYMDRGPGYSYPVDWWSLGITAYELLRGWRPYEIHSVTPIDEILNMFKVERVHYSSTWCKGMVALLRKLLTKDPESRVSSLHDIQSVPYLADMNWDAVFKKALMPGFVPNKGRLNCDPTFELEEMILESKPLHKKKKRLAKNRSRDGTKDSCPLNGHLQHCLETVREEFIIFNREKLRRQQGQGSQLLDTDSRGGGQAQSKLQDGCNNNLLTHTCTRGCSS

With `O=C(Nc1cccnc1)c1cc(-c2ccnc(F)c2)ccc1OCc1ccccc1` the Activity [1] was 102%, the Activity [2] was 26% and the inhibition [3] was “Active”. For the same compound, the Activity [4] was 76%, the Activity [5] was 65% and the Activity [6] was 66%. The Activity [7] was 111%, the Activity [8] was 59% and the Activity [9] was 71%. For the same compound, the Activity [10] was 31%, the Activity [11] was 69% and the AUClast (Brain) was 708.7 ng·h/mL. It also gave an Activity [12] of 66%, an Activity [13] of 80% and an Activity [14] of 104%. The Activity [15] was 80% and the Activity [16] was 79%.
